# In ChEMBL document CHEMBL1155278, “3,4-Diaryl-isoxazoles and -imidazoles as potent dual inhibitors of p38alpha mitogen activated protein kinase and casein kinase 1delta” (J Med Chem, 2009):
# pIC50: −log10 of the molar value. The source made the active and inactive calls. No cut-off for these calls is given here.
# How the values were obtained:
# [1] = Cell cycle arrest in human AC1-M88 cells assessed as accumulation at subG1 phase at 0.38 uM after 48 hrs by propidium iodide staining-based FACS analysis; type: functional
# [2] = test system: Casein kinase I isoform delta (Rattus norvegicus), Q06486 [M82F]; details: 5 nM
# Casein kinase I isoform delta (Rattus norvegicus), Q06486 [M82F], sequence (Q06486 whole entry M82F, the tested form may be a part, canonical isoform): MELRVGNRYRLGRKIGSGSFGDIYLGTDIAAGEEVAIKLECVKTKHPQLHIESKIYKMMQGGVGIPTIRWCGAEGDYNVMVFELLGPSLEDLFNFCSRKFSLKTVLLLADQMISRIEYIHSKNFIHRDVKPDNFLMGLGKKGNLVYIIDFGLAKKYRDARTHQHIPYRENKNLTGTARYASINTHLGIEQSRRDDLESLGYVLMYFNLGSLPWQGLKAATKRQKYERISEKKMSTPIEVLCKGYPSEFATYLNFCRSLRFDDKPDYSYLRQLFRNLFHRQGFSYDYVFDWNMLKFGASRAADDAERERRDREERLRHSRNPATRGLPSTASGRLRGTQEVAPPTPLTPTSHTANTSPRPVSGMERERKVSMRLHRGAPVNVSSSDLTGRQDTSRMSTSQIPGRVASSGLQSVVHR
# [3] = molecular target: T1, Serine/threonine-protein kinase BRSK2 (Homo sapiens) (UniProt Q8IWQ3); test: Inhibition of BRSK2 assessed as residual activity at 0.1 uM by Cherenkov counting relative to control in presence of 50 uM ATP
# T1 sequence (whole entry): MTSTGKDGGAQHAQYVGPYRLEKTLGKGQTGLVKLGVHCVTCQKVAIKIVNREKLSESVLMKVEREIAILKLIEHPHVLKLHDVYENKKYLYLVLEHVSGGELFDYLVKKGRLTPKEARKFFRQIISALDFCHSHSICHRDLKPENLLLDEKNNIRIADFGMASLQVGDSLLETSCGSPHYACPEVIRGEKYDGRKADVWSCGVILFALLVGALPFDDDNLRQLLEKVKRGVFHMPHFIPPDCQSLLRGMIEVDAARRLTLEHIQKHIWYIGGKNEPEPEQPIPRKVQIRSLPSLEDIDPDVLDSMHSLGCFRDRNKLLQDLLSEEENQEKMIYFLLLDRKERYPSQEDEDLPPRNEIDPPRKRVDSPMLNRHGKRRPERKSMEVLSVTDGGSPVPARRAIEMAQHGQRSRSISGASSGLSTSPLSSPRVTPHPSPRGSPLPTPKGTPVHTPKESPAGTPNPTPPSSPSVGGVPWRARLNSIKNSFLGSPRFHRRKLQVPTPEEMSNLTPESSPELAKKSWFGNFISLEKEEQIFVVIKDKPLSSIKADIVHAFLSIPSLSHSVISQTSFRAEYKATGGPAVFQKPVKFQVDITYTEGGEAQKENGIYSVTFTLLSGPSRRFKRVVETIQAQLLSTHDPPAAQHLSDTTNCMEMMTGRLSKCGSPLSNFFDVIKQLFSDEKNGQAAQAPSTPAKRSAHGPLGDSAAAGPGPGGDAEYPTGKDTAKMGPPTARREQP
# Method in brief: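 Single-concentration screen at 0.1 µM across a panel of 76 protein kinases. Each kinase was run at an ATP concentration approximating its ATP Km. Results are % mean residual activity versus control assays without compound (n = 3 ± SD).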
# [4] = Cell cycle arrest in human AC1-M88 cells assessed as accumulation at G2 phase at 0.38 uM after 48 hrs by propidium iodide staining-based FACS analysis; type: functional
# [5] = Cell cycle arrest in human AC1-M88 cells assessed as accumulation at S phase at 0.38 uM after 48 hrs by propidium iodide staining-based FACS analysis; type: functional
# [6] = molecular target: T2, Casein kinase I isoform delta (Homo sapiens, UniProt P48730); test: Inhibition of recombinant CK1delta kinase domain at 5 nM by ATP competitive binding assay
# Target sequence in this assay (P48730 whole entry, looked up, the tested form may be a part, canonical isoform): as the sequence (Q06486 whole entry M82F, the tested form may be a part, canonical isoform) above, with F82M, V381I counted along it
# [7] = Cell cycle arrest in human AC1-M88 cells assessed as accumulation at G1 phase at 0.38 uM after 48 hrs by propidium iodide staining-based FACS analysis; type: functional
# [8] = molecular target: Casein kinase I isoform delta (Rattus norvegicus) (UniProt Q06486); details: 5 nM
# Casein kinase I isoform delta (Rattus norvegicus), sequence (Q06486 whole entry, looked up, the tested form may be a part, canonical isoform): as the sequence (Q06486 whole entry M82F, the tested form may be a part, canonical isoform) above, with F82M counted along it
# [9] = molecular target: T2, Casein kinase I isoform delta; test: Inhibition of recombinant CK1delta kinase domain at 10 nM by ATP competitive binding assay
# Target sequence in this assay (P48730 whole entry, looked up, the tested form may be a part, canonical isoform): as the sequence (Q06486 whole entry M82F, the tested form may be a part, canonical isoform) above, with F82M, V381I counted along it
# [10] = Cell cycle arrest in human AC1-M88 cells assessed as accumulation at G2 phase at 0.26 uM after 48 hrs by propidium iodide staining-based FACS analysis; type: functional
# [11] = molecular target: T2, Casein kinase I isoform delta; test: Inhibition of recombinant CK1delta kinase domain at 10 nM by ATP competitive binding assay
# Target sequence in this assay (P48730 whole entry, looked up, the tested form may be a part, canonical isoform): as the sequence (Q06486 whole entry M82F, the tested form may be a part, canonical isoform) above, with F82M, V381I counted along it
# [12] = Cell cycle arrest in human AC1-M88 cells assessed as accumulation at G1 phase at 0.26 uM after 48 hrs by propidium iodide staining-based FACS analysis; type: functional
# Method in brief: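 AC1-M88 cells (extravillous trophoblast fused with the Jeg-3 choriocarcinoma mutant AC1-1) were grown in DMEM/F-12 with 10% FCS at 37 °C in humidified 5% CO2. Cells were exposed to compound for 48 h alongside a DMSO control (0.004% final), then fixed and stained with propidium iodide. Cell cycle was read by flow cytometry with the Cycle Test Plus kit.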
# [13] = test system: Casein kinase I isoform delta (Rattus norvegicus), Q06486 [M82F]; test: Inhibition of GST-fused rat CK1delta M82F mutant at 10 nM by Cherenkov counting in presence of 20 uM ATP
# [14] = Cell cycle arrest in human AC1-M88 cells assessed as accumulation at S phase at 0.26 uM after 48 hrs by propidium iodide staining-based FACS analysis; type: functional
# [15] = Cell cycle arrest in human AC1-M88 cells assessed as accumulation at subG1 phase at 0.26 uM after 48 hrs by propidium iodide staining-based FACS analysis; type: functional
# [16] = molecular target: Casein kinase I isoform delta (Rattus norvegicus) (UniProt Q06486); test: Inhibition of GST-fused rat CK1delta at 10 nM by Cherenkov counting in presence of 20 uM ATP
# [17] = molecular target: T2, Casein kinase I isoform delta; test: Inhibition of CK1delta at 10 uM by Cherenkov counting in presence of 20 uM ATP
# Target sequence in this assay (P48730 whole entry, looked up, the tested form may be a part, canonical isoform): as the sequence (Q06486 whole entry M82F, the tested form may be a part, canonical isoform) above, with F82M, V381I counted along it
# [18] = molecular target: Mitogen-activated protein kinase 9 (Homo sapiens) (UniProt P45984); test: Inhibition of JNK2 at 10 uM by Cherenkov counting in presence of 20 uM ATP
# Mitogen-activated protein kinase 9 (Homo sapiens), sequence (P45984 whole entry, looked up): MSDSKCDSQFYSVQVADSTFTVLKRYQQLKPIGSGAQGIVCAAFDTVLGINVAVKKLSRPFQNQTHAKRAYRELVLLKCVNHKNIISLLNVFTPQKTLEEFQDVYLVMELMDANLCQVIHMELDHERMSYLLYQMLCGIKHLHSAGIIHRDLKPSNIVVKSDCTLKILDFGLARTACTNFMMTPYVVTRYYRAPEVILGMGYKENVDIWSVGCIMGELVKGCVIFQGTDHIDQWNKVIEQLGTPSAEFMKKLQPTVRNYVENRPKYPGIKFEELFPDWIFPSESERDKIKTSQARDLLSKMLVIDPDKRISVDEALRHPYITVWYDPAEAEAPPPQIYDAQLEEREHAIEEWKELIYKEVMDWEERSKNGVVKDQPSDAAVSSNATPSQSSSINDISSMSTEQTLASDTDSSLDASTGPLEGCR
# [19] = molecular target: Mitogen-activated protein kinase 10 (Homo sapiens) (UniProt P53779); test: Inhibition of JNK3 at 10 uM by Cherenkov counting in presence of 20 uM ATP
# Mitogen-activated protein kinase 10 (Homo sapiens), sequence (P53779 whole entry, canonical isoform): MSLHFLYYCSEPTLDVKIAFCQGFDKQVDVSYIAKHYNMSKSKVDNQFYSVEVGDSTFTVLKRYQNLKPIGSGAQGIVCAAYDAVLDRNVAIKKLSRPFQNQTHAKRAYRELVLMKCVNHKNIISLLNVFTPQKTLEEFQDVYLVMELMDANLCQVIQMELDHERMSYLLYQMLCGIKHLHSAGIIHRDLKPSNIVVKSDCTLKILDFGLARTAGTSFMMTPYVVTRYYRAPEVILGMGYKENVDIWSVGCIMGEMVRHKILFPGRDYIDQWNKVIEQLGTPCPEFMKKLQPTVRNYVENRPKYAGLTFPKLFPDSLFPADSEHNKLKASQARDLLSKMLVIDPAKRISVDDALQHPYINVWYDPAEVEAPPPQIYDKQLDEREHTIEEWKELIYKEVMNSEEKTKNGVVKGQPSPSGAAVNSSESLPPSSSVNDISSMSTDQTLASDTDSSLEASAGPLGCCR
# [20] = molecular target: T2, Casein kinase I isoform delta; test: Inhibition of CK1delta by Cherenkov counting in presence of 20 uM ATP
# Target sequence in this assay (P48730 whole entry, the tested form may be a part, canonical isoform): as the sequence (Q06486 whole entry M82F, the tested form may be a part, canonical isoform) above, with F82M, V381I counted along it
smiles,measurement,setting,value
COc1ccc(/C=C/C(=O)Nc2cc(-c3[nH]c(SC)nc3-c3ccc(F)cc3)ccn2)c(OC)c1,Activity,[1],87.1%
same,inhibition,[2],inactive
same,Activity,[3],86%
same,Activity,[4],3.08%
same,Activity,[5],2.41%
same,inhibition,[6],18%
same,Activity,[7],6.3%
same,inhibition,[8],Active
COc1ccc(/C=C/C(=O)Nc2cc(-c3[nH]c([S+](C)[O-])nc3-c3ccc(F)cc3)ccn2)c(OC)c1 (configuration not stated),inhibition,[9],10%
same,Activity,[10],5.32%
same,Activity,[3],97%
same,inhibition,[11],10%
same,Activity,[12],12%
same,inhibition,[13],inactive
same,Activity,[14],3.95%
same,Activity,[15],77.1%
same,inhibition,[16],Active
CC(C)c1noc(-c2ccc(F)cc2)c1-c1ccncc1,inhibition,[17],40%
CC(C)c1onc(-c2ccc(F)cc2)c1-c1ccncc1,inhibition,[17],90%
same,inhibition,[18],87%
same,inhibition,[19],72%
same,pIC50,[20],6.64
